Measurements: ChEMBL document CHEMBL1147382, “Cytotoxic constituents from Hyptis verticillata” (J Nat Prod, 1993)
Converted amounts (≈) assume the structure as drawn. The source made the active and inactive calls. No cut-off for these calls is given here.

Tests used:
[1] = Toxicity in brine shrimp; assay type: organism-based; settings: artemia, in vivo
P388 = assay: Cytotoxicity in mouse P388 cells; assay type: functional; settings: read-out: ED50 (the source's name)
[2] = Antimitotic activity in rat ASK cells assessed as reversal of astrocyte formation at 100 ug/mL; assay type: functional
How it was run: (§1)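 Cultured rat glioma (ASK) cells were used, following Swanson et al. The antimitotic read-out was the dose giving 100% reversal of astrocyte conversion. Pure lignans were tested across a range of concentrations.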

[3] = Antimitotic activity in rat ASK cells assessed as reversal of astrocyte formation at 20 ug/mL; assay type: functional; how it was run: as §1
[4] = Antimitotic activity in rat ASK cells assessed as reversal of astrocyte formation at 4 ug/mL; assay type: functional; how it was run: as §1
[5] = Antimitotic activity in rat ASK cells assessed as reversal of astrocyte formation at 0.8 ug/mL; assay type: functional; how it was run: as §1
[6] = Antimitotic activity in rat ASK cells assessed as reversal of astrocyte formation at 0.16 ug/mL; assay type: functional; how it was run: as §1
[7] = Antimitotic activity in rat ASK cells assessed as reversal of astrocyte formation at 0.032 ug/mL; assay type: functional; how it was run: as §1
[8] = Antimitotic activity in rat ASK cells assessed as reversal of astrocyte formation at 0.0064 ug/mL; assay type: functional; how it was run: as §1
A-431 = assay: Cytotoxicity against human A431 cells; assay type: functional; settings: read-out: ED50 (the source's name)
[9] = Cytotoxicity against human BC1 cells; assay type: functional; settings: read-out: ED50 (the source's name)
Col2 = assay: Cytotoxicity against human Col2 cells; assay type: functional; settings: read-out: ED50 (the source's name)
HT = assay: Cytotoxicity against human HT cells; assay type: functional; settings: read-out: ED50 (the source's name)
[10] = Cytotoxicity against human KBV1 cells; assay type: functional; settings: KB-V1, read-out: ED50 (the source's name)
LNCaP = assay: Cytotoxicity against human LNCAP cells; assay type: functional; settings: read-out: ED50 (the source's name)
Lu1 = assay: Cytotoxicity against human Lu1 cells; assay type: functional; settings: read-out: ED50 (the source's name)
[11] = Cytotoxicity against human U373 cells; assay type: functional, U-373MG ATCC; settings: U373 MG, read-out: ED50 (the source's name)
ZR-75-1 = assay: Cytotoxicity against human ZR-75-1 cells; assay type: functional; settings: read-out: ED50 (the source's name)
KB = assay: Cytotoxicity against human KB cells; assay type: functional; settings: read-out: ED50 (the source's name)
Candida albicans = assay: Antimicrobial activity against Candida albicans ATCC 10231 at 0.2 to 1 ug/ml; assay type: functional, organism-based
[12] = Antimitotic activity in rat ASK cells assessed as reversal of astrocyte formation at 0.00128 ug/mL; assay type: functional
How it was run: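 Cultured rat glioma (ASK) cells, run essentially by a previously published astrocyte-formation procedure. Antimitotic potential is scored as the dose needed to give 100% reversal of astrocyte conversion.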

| SMILES | LC50 [1] | EC50 (P388) | Activity [2] | Activity [3] | Activity [4] | Activity [5] | Activity [6] | Activity [7] | Activity [8] | EC50 (A-431) | EC50 [9] | EC50 (Col2) | EC50 (HT) | EC50 [10] | EC50 (LNCaP) | EC50 (Lu1) | EC50 [11] | EC50 (ZR-75-1) | EC50 (KB) | also measured |
| --- | --- | --- | --- | --- | --- | --- | --- | --- | --- | --- | --- | --- | --- | --- | --- | --- | --- | --- | --- | --- |
| COc1cc(C[C@H]2C(=O)OC[C@@H]2Cc2ccc3c(c2)OCO3)cc(OC)c1OC | 2.8 µg/mL (≈ 6.99 µM) | 0.4 µg/mL (≈ 0.999 µM) | 100% | 100% | 100% | 100% | 100% | 0% | 0% | > 20 µg/mL | 0.05 µg/mL (≈ 0.125 µM) | 0.08 µg/mL (≈ 0.2 µM) | 0.07 µg/mL (≈ 0.175 µM) | 0.06 µg/mL (≈ 0.15 µM) | 0.16 µg/mL (≈ 0.4 µM) | 0.1 µg/mL (≈ 0.25 µM) | 0.3 µg/mL (≈ 0.749 µM) | 0.5 µg/mL (≈ 1.25 µM) | 0.08 µg/mL (≈ 0.2 µM) | Activity (Candida albicans): Active |
| COc1cc2cc(c1Cl)N(C)C(=O)C[C@H](OC(=O)[C@H](C)N(C)C(C)=O)[C@]1(C)O[C@H]1[C@H](C)[C@@H]1C[C@@](O)(NC(=O)O1)[C@H](OC)/C=C/C=C(\C)C2 [MAYTANSINE] |  |  | 100% | 100% | 100% | 100% | 100% | 100% | 100% |  |  |  |  |  |  |  |  |  |  | Activity [12]: 0% |
| CC[C@]1(O)C[C@H]2CN(CCc3c([nH]c4ccccc34)[C@@](C(=O)OC)(c3cc4c(cc3OC)N(C=O)[C@H]3[C@@](O)(C(=O)OC)[C@H](OC(C)=O)[C@]5(CC)C=CCN6CC[C@]43[C@@H]65)C2)C1 [VINCRISTINE] |  |  | 100% | 100% | 100% | 100% | 100% | 0% | 0% |  |  |  |  |  |  |  |  |  |  | Activity [12]: 0% |
| COc1cc(-c2c3c(c(O)c4cc5c(cc24)OCO5)COC3=O)cc(OC)c1OC [DEHYDROPODOPHYLLOTOXIN] | 255 µg/mL (≈ 621 µM) | > 5 µg/mL | 100% | 100% | 0% | 0% | 0% | 0% | 0% | > 20 µg/mL | 15.2 µg/mL (≈ 37 µM) | 8.9 µg/mL (≈ 21.7 µM) | 9.7 µg/mL (≈ 23.6 µM) | 13 µg/mL (≈ 31.7 µM) | 11.7 µg/mL (≈ 28.5 µM) | 10.6 µg/mL (≈ 25.8 µM) | > 20 µg/mL | > 20 µg/mL | 5 µg/mL (≈ 12.2 µM) |  |
| COc1cc([C@@H]2c3cc4c(cc3[C@H](O)[C@H]3COC(=O)[C@H]23)OCO4)cc(OC)c1OC [PODOFILOX] | 0.2 µg/mL (≈ 0.483 µM) | 0.003 µg/mL (≈ 0.00724 µM) | 100% | 100% | 100% | 100% | 100% | 100% | 0% | 0.03 µg/mL (≈ 0.0724 µM) | 0.03 µg/mL (≈ 0.0724 µM) | 0.005 µg/mL (≈ 0.0121 µM) | 0.003 µg/mL (≈ 0.00724 µM) | 0.06 µg/mL (≈ 0.145 µM) | 0.04 µg/mL (≈ 0.0965 µM) | 0.008 µg/mL (≈ 0.0193 µM) | 0.004 µg/mL (≈ 0.00965 µM) | 0.4 µg/mL (≈ 0.965 µM) | 0.08 µg/mL (≈ 0.193 µM) |  |
| COc1cc([C@@H]2c3cc4c(cc3C[C@H]3COC(=O)[C@@H]32)OCO4)cc(OC)c1OC [DESOXYPODOPHYLLOTOXIN] |  | 0.002 µg/mL (≈ 0.00502 µM) | 100% | 100% | 100% | 100% | 100% | 100% | 0% | 4.3 µg/mL (≈ 10.8 µM) | 0.001 µg/mL (≈ 0.00251 µM) | 0.01 µg/mL (≈ 0.0251 µM) | 0.003 µg/mL (≈ 0.00753 µM) | 0.06 µg/mL (≈ 0.151 µM) | 0.01 µg/mL (≈ 0.0251 µM) | 0.002 µg/mL (≈ 0.00502 µM) | 0.001 µg/mL (≈ 0.00251 µM) | 2 µg/mL (≈ 5.02 µM) | 0.05 µg/mL (≈ 0.125 µM) |  |
| COc1cc([C@@H]2c3cc4c(cc3C[C@H]3COC(=O)[C@@H]32)OCO4)cc(OC)c1O [4'-DEMETHYLDEOXYPODOPHYLLOTOXIN] | 0.2 µg/mL (≈ 0.52 µM) | 0.005 µg/mL (≈ 0.013 µM) | 100% | 100% | 100% | 100% | 100% | 100% | 0% | 0.08 µg/mL (≈ 0.208 µM) | 0.01 µg/mL (≈ 0.026 µM) | 0.03 µg/mL (≈ 0.078 µM) | 0.01 µg/mL (≈ 0.026 µM) | 0.02 µg/mL (≈ 0.052 µM) | 0.02 µg/mL (≈ 0.052 µM) | 0.03 µg/mL (≈ 0.078 µM) | 0.1 µg/mL (≈ 0.26 µM) | 2.1 µg/mL (≈ 5.46 µM) | 0.01 µg/mL (≈ 0.026 µM) | Activity (Candida albicans): Active |
| COc1cc([C@@H]2c3cc4c(cc3C[C@H]3COC(=O)[C@H]32)OCO4)cc(OC)c1OC [DEOXYPICROPODOPHYLLIN] | 142 µg/mL (≈ 355 µM) | 0.1 µg/mL (≈ 0.251 µM) | 100% | 100% | 100% | 100% | 0% | 0% | 0% | > 20 µg/mL | 2.1 µg/mL (≈ 5.27 µM) | 0.3 µg/mL (≈ 0.753 µM) | 0.2 µg/mL (≈ 0.502 µM) | 0.7 µg/mL (≈ 1.76 µM) | 0.2 µg/mL (≈ 0.502 µM) | 0.09 µg/mL (≈ 0.226 µM) | 0.1 µg/mL (≈ 0.251 µM) | 0.6 µg/mL (≈ 1.51 µM) | 0.1 µg/mL (≈ 0.251 µM) |  |
| COc1cc2c(c(OC)c1OC)-c1ccc(OC)c(=O)cc1[C@@H](NC(C)=O)CC2 [COLCHICINE] |  |  | 100% | 100% | 100% | 70% | 0% | 0% | 0% |  |  |  |  |  |  |  |  |  |  | Activity [12]: 0% |
| COc1cc(-c2c3c(cc4cc5c(cc24)OCO5)COC3=O)cc(OC)c1OC [DEOXYDEHYDROPODOPHYLLOTOXIN] | > 500 µg/mL | > 5 µg/mL | 100% | 0% | 0% | 0% |  |  |  | 6.2 µg/mL (≈ 15.7 µM) | > 20 µg/mL | 16.7 µg/mL (≈ 42.3 µM) | > 20 µg/mL | > 20 µg/mL | 11.6 µg/mL (≈ 29.4 µM) | 18.8 µg/mL (≈ 47.7 µM) | > 20 µg/mL | > 20 µg/mL | 11.4 µg/mL (≈ 28.9 µM) |  |
| CC[C@]1(O)C[C@@H]2CN(CCc3c([nH]c4ccccc34)[C@@](C(=O)OC)(c3cc4c(cc3OC)N(C)[C@H]3[C@@](O)(C(=O)OC)[C@H](OC(C)=O)[C@]5(CC)C=CCN6CC[C@]43[C@@H]65)C2)C1 [VINBLASTINE] |  |  | 100% | 100% | 100% | 100% | 100% | 100% | 0% |  |  |  |  |  |  |  |  |  |  | Activity [12]: 0% |
| COc1cc([C@@H]2c3cc4c(cc3C[C@@H]3COC(=O)[C@H]32)OCO4)cc(OC)c1OC [ISODEOXYPODOPHYLLOTOXIN] | > 500 µg/mL | > 20 µg/mL | 100% | 100% | 0% | 0% | 0% | 0% | 0% | 6.2 µg/mL (≈ 15.6 µM) | 17.5 µg/mL (≈ 43.9 µM) | 8.9 µg/mL (≈ 22.3 µM) | 10.7 µg/mL (≈ 26.9 µM) | 11.5 µg/mL (≈ 28.9 µM) | 12 µg/mL (≈ 30.1 µM) | 15.9 µg/mL (≈ 39.9 µM) | 2.9 µg/mL (≈ 7.28 µM) | 13.2 µg/mL (≈ 33.1 µM) | 6.7 µg/mL (≈ 16.8 µM) |  |
| COc1cc(-c2c3c(c(O)c4c(OC)c5c(cc24)OCO5)COC3=O)cc(OC)c1OC | > 500 µg/mL | 4 µg/mL (≈ 9.08 µM) | 100% | 100% | 0% | 0% | 0% | 0% | 0% | 6.2 µg/mL (≈ 14.1 µM) | 7.6 µg/mL (≈ 17.3 µM) | 12.8 µg/mL (≈ 29.1 µM) | 15.6 µg/mL (≈ 35.4 µM) | 8.7 µg/mL (≈ 19.8 µM) | 11.6 µg/mL (≈ 26.3 µM) | 11.7 µg/mL (≈ 26.6 µM) | 16.3 µg/mL (≈ 37 µM) | > 20 µg/mL | 6 µg/mL (≈ 13.6 µM) |  |
| COc1cc(-c2c3c(cc4c(OC)c5c(cc24)OCO5)COC3=O)cc(OC)c1OC | 435 µg/mL (≈ 1020 µM) | 1.8 µg/mL (≈ 4.24 µM) | 100% | 100% | 100% | 0% | 0% | 0% | 0% | > 20 µg/mL | 2.9 µg/mL (≈ 6.83 µM) | 3.2 µg/mL (≈ 7.54 µM) | 3.4 µg/mL (≈ 8.01 µM) | 4.2 µg/mL (≈ 9.9 µM) | 3.2 µg/mL (≈ 7.54 µM) | 4.3 µg/mL (≈ 10.1 µM) | 5.9 µg/mL (≈ 13.9 µM) | > 20 µg/mL | 2.2 µg/mL (≈ 5.18 µM) |  |
